High-throughput results (PubChem)
Sampled rows, rich in hits. Any-hit rate of the full collection: about 2%.
Plk1 PBD FP: Plk1 (human) PBD binding inhibition; P53350; Plk1 PBD phosphopeptide binding, fluorescence polarization; inhibition, %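 (tested at about 20 µM)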; 0.13% of 97,000 active; in the data active = inhibition above about 34%, passing the limit was not always enough
Rev-RRE block: HIV Rev-RRE protein-RNA interaction inhibition; P05866; Rev peptide-RRE RNA binding, FRET; inhibition, % at 8 µM; 0.79% of 97,000 active;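 active = inhibition above the screen-wide mean plus 3 SD, cut at about 35% in these data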;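 note: 0% = median DMSO wells and 100% = median Neomycin B control wells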
Target sequence (P05866 whole entry, looked up): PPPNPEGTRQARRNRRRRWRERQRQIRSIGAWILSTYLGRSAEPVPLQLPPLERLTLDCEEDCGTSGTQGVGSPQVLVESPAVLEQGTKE
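Test system: Cy5-tagged RRE RNA duplex with fluorescein-tagged Rev peptide; Probe or stimulus: labelled Rev peptide; Schedule: 5 min preincubation and 15 min binding, 25 °C; Signal: FRET fluorescence readout; Evaluation: % inhibition from 671/540 nm acceptor-to-donor ratio, scaled between controls; Control set: DMSO and neomycin B.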
PLK1 inh: inhibitors of human PLK1 kinase | recombinant PLK1 kinase, TR-FRET peptide phosphorylation | inhibition, % at 10 µM | 0.53% of 97,000 active;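 active = inhibition of 50% or more in the single-concentration screen; inactive = inhibition below 50%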;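 note: 0% = DMSO max control and 100% = H-89 dihydrochloride min control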
LYP inh 2: inhibitors of human LYP (PTPN22) phosphatase | recombinant LYP catalytic domain, DiFMUP fluorescence | Q9Y2R2 | 0.21% of 96,000 active | AID 640 | inhibition, % at 2 µM;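 active = inhibition at 2 µM at or above a set limit, the screen mean plus 3 SD, cut at about 24% in these data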;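 note: 0% = DMSO with enzyme and 100% = enzyme fully blocked by orthovanadate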
LYP act: activators of human LYP (PTPN22) phosphatase; Q9Y2R2; recombinant LYP, DiFMUP fluorescence; 0 = plate median, 100 = signal doubled; activation, % at 2 µM; 0.11% of 96,000 active;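 active = activation at 2 µM above a set limit, the mean plus 5 SD, cut at about 37% in these data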
EphB4 antag: blocks human EphB4 binding to ephrin-B2 | P54760 | EphB4 LBD / TNYL-RAW-Alexa532 peptide, fluorescence polarization | inhibition, % at 7 µM | 0.15% of 97,000 active | AID 720;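 active = inhibition above the screen-wide mean inhibition plus 3 SD, cut at about 15% in these data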;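 note: 0% = DMSO wells and 100% = excess unlabeled TNYL-RAW peptide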
LYP act confirm: confirmation of human LYP phosphatase activators; shares compounds with LYP act; Recombinant LYP, DIFMUP fluorescence, activation; zero set by plate's median compound well; activation, % at 2 µM; 100 tested, under 10 active; AID 1031; call rule not given here
Starred values were filed as active, the others as inactive; . = no result given.

SMILES | Plk1 PBD FP | Rev-RRE block | PLK1 inh | LYP inh 2 | LYP act | EphB4 antag | LYP act confirm
CCCCC(=O)NCCNC(=O)c1cc(OCC(F)(F)F)ccc1OCC(F)(F)F | 4 | 5 | 1 | -41 | 38* | -2 | -1
Cc1ccc(-c2nnn(CCC(=O)N3CCCCC3C)n2)cc1 (stereo not given) | -14 | 6 | -10 | -2 | 1 | 6 | .
OCCCCCN=c1cc(-c2ccccc2)oc2ccc(Cl)cc12 | 2 | 2 | -6 | -38 | 40* | 2 | -4
CCCc1nc(SCC(=O)N2CCC(Cc3ccccc3)CC2)c2c(=O)n(C)c(=O)n(C)c2n1 | 3 | -4 | -16 | 12 | -12 | -1 | .
COC(=O)C1=C(CSc2nncn2C)NC(=O)NC1c1ccc(F)cc1 (stereo not given) | 8 | 6 | -6 | -46 | 50* | 0 | 6
N#CCSc1nnc(COc2cccc3ccccc23)n1-c1ccccc1 | -6 | 4 | -7 | 5 | -6 | 1 | .
Cc1csc(-c2cnn(-c3ccccc3)c2NC(=O)c2cccc(C(F)(F)F)c2)n1 | 2 | 3 | -16 | -11 | 8 | 8 | .
CCOC(=O)c1nnn(-c2nonc2N)c1CSc1ccccn1 | 28 | 2 | -7 | 18 | -18 | 0 | .
O=C(NC(=S)NCc1ccccc1)C1CCCCC1 | -18 | -10 | -3 | -35 | 39* | 5 | 4
CN1C(=O)c2cccc(NCCCCCCN3C(=O)c4ccccc4C3=O)c2C1=O | -2 | 30 | -48 | -13 | 16 | -3 | .
O=C(NNC1=C(C(=O)C(F)(F)F)CCC1)c1ccc(Cl)cc1 | -4 | -2 | -18 | -40 | 45* | 0 | 0
CN(C)/C=C(/C(=O)c1ccc(Cl)cc1)S(=O)(=O)c1ccc(Cl)cc1 | 8 | 4 | -4 | 1 | 2 | 9 | .
CCn1c(SCC(=O)Nc2nccs2)nnc1-c1ccc(C)cc1 | -10 | 3 | 16 | 4 | -6 | -10 | .
CCOC(=O)C1=C(CSc2nc3c(cc2C#N)CCC3)OC(N)=C(C#N)C1c1ccccc1 (stereo not given) | 15 | 21 | -14 | 9 | -10 | 6 | .
c1ccc(-c2nc3ccccc3nc2-c2ccccn2)nc1 | 20 | 3 | -4 | 5 | -6 | -1 | .
O=C(NCCc1ccc(Cl)cc1)C1CCC(=O)N1Cc1ccc(F)cc1 (stereo not given) | -25 | 5 | -15 | -4 | 1 | -2 | .
CCC(C)OC(=O)C1C(c2ccccc2)C(C(=O)O)C1c1ccccc1 (stereo not given) | -3 | -4 | -3 | -38 | 40* | 0 | -10
N#Cc1nc(-c2ccc(OCc3ccccc3)cc2)oc1NCCN1CCOCC1 | 12 | -1 | -3 | -2 | 2 | -5 | .
NC(=O)CNC(=O)[C@@H]1CC2(CC(c3ccccc3)=NO2)CN1C(=O)c1ccc(Br)cc1 (stereo not given in full) | 12 | -3 | -5 | -5 | 8 | -15 | .
COc1ccc(NC(=O)CSc2nc(C)c3c(c2C#N)CCCC3)cc1 | -17 | 1 | -11 | -44 | 47* | -2 | 3
